Screening results from PubChem.
RGS4 inh: RGS4 inhibitors, primary screen, cell-based, HEK293 M3R inducible RGS4, calcium flux. Fluo-4 calcium flux; stronger effect = higher value; triggered by carbachol at its EC20. B-score at 10 µM. AID 463165, 2010. Regulator of G-protein signaling 4 (Homo sapiens), P49798. 310,000 compounds, 0.45% hits;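 active means B-score, a plate-corrected calcium signal, over three deviations above library mean, with baseline fluorescence within five deviations of library mean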;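 further: RGS4 expression induced by doxycycline in cells with stable M3 receptor; B-score is computed from the integrated fluorescence ratio over baseline after carbachol; higher B-score means a larger calcium signal and so more RGS4 inhibition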
Target sequence (P49798 whole entry, looked up): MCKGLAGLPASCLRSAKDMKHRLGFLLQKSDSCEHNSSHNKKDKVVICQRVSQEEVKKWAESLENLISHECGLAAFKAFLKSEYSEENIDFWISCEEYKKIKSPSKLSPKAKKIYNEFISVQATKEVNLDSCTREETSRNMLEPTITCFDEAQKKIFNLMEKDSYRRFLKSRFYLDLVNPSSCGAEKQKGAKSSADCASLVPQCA
MrgX1 ag: agonists of human MrgX1 receptor, primary screen, HEK293 cells, Fluo-4 calcium flux | Fluo-4 calcium fluorescence, agonist mode; stronger effect = higher value | Mas-related G-protein coupled receptor member X1 (Homo sapiens), Q96LB2 | 310,000 compounds, 0.44% hits | B-score at 10 µM | AID 588627, 2011;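 active means calcium response B-score plate-corrected fluorescence ratio at least 3 library SD, with starting fluorescence B-score inside 5 SD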
Target sequence (Q96LB2 whole entry, looked up): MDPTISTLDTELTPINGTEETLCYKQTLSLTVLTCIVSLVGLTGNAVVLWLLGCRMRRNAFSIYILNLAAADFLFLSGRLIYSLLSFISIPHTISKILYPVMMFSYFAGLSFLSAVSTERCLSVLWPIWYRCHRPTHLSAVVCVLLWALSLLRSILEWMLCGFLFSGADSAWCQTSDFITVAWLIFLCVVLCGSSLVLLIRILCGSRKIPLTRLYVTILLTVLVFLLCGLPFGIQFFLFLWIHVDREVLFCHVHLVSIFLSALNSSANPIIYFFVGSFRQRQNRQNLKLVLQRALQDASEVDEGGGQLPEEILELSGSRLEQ
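Material – MrgX1-expressing HEK293 cells · Input – 15,000 cells seeded per well · Dosing – compound as first of three additions · Times – overnight seeding, then 1 h dark dye loading · Measured by – kinetic Fluo-4 NW fluorescence of intracellular calcium · Read-out – B-scored fluorescence response ratio · Benchmarks – positive and negative control wells on each plate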
MrgX1 allo act: positive allosteric modulators of MrgX1, primary screen, HEK293 cells, Fluo-4 calcium flux; FDSS; stronger effect = higher value; B-score at 10 µM; Mas-related G-protein coupled receptor member X1 (Homo sapiens), Q96LB2; 310,000 compounds, 0.63% hits; AID 588675, 2011;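 active means plate-corrected calcium response at least 3 library SD above typical, normal starting fluorescence, not activating the receptor alone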;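 further: compound read alongside a low EC10 to EC30 dose of BAM8-22 agonist; peak minus trough fluorescence over baseline measured at the second addition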
RGS4 act: RGS4 potentiators or activators, primary screen, cell-based, HEK293 M3R inducible RGS4, calcium flux | B-score at 10 µM | 310,000 compounds, 0.92% hits | carbachol calcium flux Fluo4; stronger effect = lower value;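 active means B-score of the integrated calcium signal more than 4 SD below the library mean, with starting fluorescence not abnormally high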;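 further: negative B-score means reduced calcium response which marks RGS4 activation or potentiation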
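System – HEK293 FlpIn-TREx cells, stable M3R, doxycycline-inducible RGS4 · Reagent – ECmax carbachol challenge · Times – compound preincubation 20 min at room temperature before agonist · Technique – Fluo4 fluorescence kinetic imaging of calcium · Measure – B score of integrated Fluo4 ratio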
MrgX1 antag: antagonists of human MrgX1 receptor, primary screen, HEK293 cells, Fluo-4 calcium flux; Mas-related G-protein coupled receptor member X1 (Homo sapiens), Q96LB2; BAM8-22 antagonism; stronger effect = lower value; B-score at 10 µM; 310,000 compounds, 1.3% hits; AID 588676, 2011;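 active means calcium-response B-score plate-corrected more than 3 library SD below zero, starting fluorescence within 5 deviations, no agonist response on first addition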;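 further: peak minus trough fluorescence over baseline after final BAM8-22 challenge near maximal dose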
RGS4 inh valid: enhanced carbachol calcium response, M3R/RGS4 cells, RGS4 inhibitor project, cell-based, validation screen, HEK293 M3R/RGS4, calcium flux; shares compounds with RGS4 inh; carbachol calcium Fluo-4 fluorescence; carbachol added at its EC20; 0 = buffer wells, 100 = carbachol control; calcium response, % at 10 µM; 1,700 compounds, 65% hits; AID 492999, 2010;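 active means duplicate-averaged calcium response above the buffer-only control mean plus 5 SD of those controls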;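 further: integrated fluorescence ratio F max minus min over baseline F0; higher response in RGS4-induced cells means RGS4 inhibition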
M3R Ca ctr: carbachol calcium response in non-induced M3R cells, confirmation, counter-screen for RGS4 inhibitor project, cell-based, HEK293 M3R. shares compounds with RGS4 inh. carbachol calcium Fluo-4; submaximal (EC20) carbachol stimulus; buffer wells 0%, carbachol control wells 100%. activity (percent), % at 10 µM. 1,900 compounds, 20% hits. AID 493000, 2010; call rule not given here;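 further: RGS4 induction absent so cells express M3R without RGS4; higher means more calcium signal and flags a non-specific hit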
RGS4 inh ctr2: signal in non-induced cells without carbachol, RGS4 inhibitor counter-screen; AID 493001; HEK293 M3R/RGS4 non-induced, Fluo-4 calcium, no carbachol; normalised: buffer wells 0%, carbachol wells 100%; calcium response (agonist-mode artifact), % at 10 µM; shares compounds with RGS4 inh; 1,900 compounds, 22% hits;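 active means duplicate-averaged calcium rise in uninduced cells above buffer wells' mean plus 5 SD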
* = called active by the depositor; i = inactive; / = no result given. Sampled rows, rich in hits. Any-hit rate of the full collection: about 3.5%.

SMILES	RGS4 inh	MrgX1 ag	MrgX1 allo act	RGS4 act	MrgX1 antag	RGS4 inh valid	M3R Ca ctr	RGS4 inh ctr2
CCSc1nc2ccccc2n1C(=O)/C=C/c1ccc(OC)c(OC)c1	10.6*	i	i	i	i	11.5%*	i	i
Fc1ccc(-c2csc(Nc3ccccn3)n2)cc1	i	i	i	i	i	i	i	i
COc1cccc(/C=C/C(=O)OCC(=O)Nc2ccc(Cl)c(S(=O)(=O)N(C)C)c2)c1OC	i	i	i	i	i	/	/	/
CCn1c(/N=C/c2c[nH]c3ccccc23)nc2ccccc21	i	i	i	i	i	/	i	i
COc1ccc(C2C(C#N)=C(N)Oc3cc(O)ccc32)cc1C (stereo unspecified)	i	i	i	i	i	/	31.0%*	21.0%*
O=C(CCCNC(=O)c1ccc(Cl)cc1)Nc1ccc(Br)cc1	i	i	i	i	i	/	/	/
CC(C)/C(C=O)=C(/NC1CCCCC1)c1ccccc1	i	i	i	i	i	/	/	/
O=C1/C(=C/c2ccc([N+](=O)[O-])cc2)C=C(c2ccccc2)N1c1ccc(O)cc1	5.08*	i	i	i	i	9.0%*	i	i
O=C(NCCOC(=O)c1c(F)cccc1Cl)c1c(F)cccc1Cl	i	i	i	i	i	/	/	/
OC[C@H]1O[C@@H](n2cnc3c(NC4CCCC4)nc(Cl)nc32)[C@H](O)[C@@H]1O	/	i	i	/	i	/	/	/
O=C1CCCN1CC(=O)N1CCCC(N2CCN(c3cccc(Cl)c3)CC2)C1 (stereo unspecified)	i	i	i	i	i	/	/	/
COC(=O)[C@H](Cc1c[nH]c2ccccc12)NC(=O)NCc1ccccc1	i	i	i	i	i	/	/	/
O=S(=O)(Nc1nc2ccccc2s1)c1cc(F)ccc1F	i	i	i	i	i	/	/	/
O=C1CCCc2cc3c(cc21)CC1(C3)Cc2cc3c(cc2C1)C(=O)CCC3	i	i	i	i	i	/	/	/
CC(=O)Nc1cccc(C(=O)/C=C/c2ccc(F)cc2)c1	i	i	i	i	i	i	i	10.5%*
CCOc1cccc(-c2c(C(=O)N/N=C(\C)c3ccncc3)nnn2-c2nonc2N)c1	i	i	i	i	i	/	/	/
CC(=O)c1ccc(NC(=O)Cn2nc(C)c([N+](=O)[O-])c2C)cc1	i	i	i	i	i	/	/	/
COCCOC(=O)/C(=C/c1ccc(OC(=O)c2ccccc2)cc1)C(C)=O	14.7*	31.5*	i	i	i	82.5%*	i	16.5%*
CCN(CC)CCCNC(=S)N(CCO)Cc1cc2cc3c(cc2[nH]c1=O)OCCO3	i	i	i	i	i	i	i	i
CN(C)C(=O)COc1ccc(C(=O)/C=C/c2cccnc2)cc1	5.59*	i	6.85*	i	i	17.0%*	i	i
O=C(Cc1ccc(Br)c2ccccc12)N/N=C/c1ccccn1	4.96*	i	i	i	i	62.0%*	i	i
Cc1cccc(C(=O)OCC(=O)Nc2c(C)nn(-c3ccccc3)c2C)c1O	i	i	i	i	i	/	/	/
OCC[C@H]1C[C@@H](O)[C@H](O)[C@]2(CCc3ccccc3CO2)O1	/	i	i	/	i	/	/	/
Cc1cc(N=Nc2ccccc2)c(NCC(O)C(O)C(O)CO)cc1C (stereo unspecified)	9.62*	i	i	i	i	35.5%*	38.0%*	i
